In PMC6935887 (Journal of Medicinal Chemistry, 2019):
Where “and” joins values, the source holds several entries; their conditions need not be identical. Equal entries are not always repeated.

Columns and labels:
[1] = biological target: T1, hCCR2 (Homo sapiens, UniProt P41597); experiment: Tango β-arrestin recruitment assay in U2OS-CCR2 cells; type: cell-based; details: inhibition of CCL2-induced β-arrestin recruitment in U2OS-CCR2
T1 sequence (P41597 1-360 isoform P41597-2): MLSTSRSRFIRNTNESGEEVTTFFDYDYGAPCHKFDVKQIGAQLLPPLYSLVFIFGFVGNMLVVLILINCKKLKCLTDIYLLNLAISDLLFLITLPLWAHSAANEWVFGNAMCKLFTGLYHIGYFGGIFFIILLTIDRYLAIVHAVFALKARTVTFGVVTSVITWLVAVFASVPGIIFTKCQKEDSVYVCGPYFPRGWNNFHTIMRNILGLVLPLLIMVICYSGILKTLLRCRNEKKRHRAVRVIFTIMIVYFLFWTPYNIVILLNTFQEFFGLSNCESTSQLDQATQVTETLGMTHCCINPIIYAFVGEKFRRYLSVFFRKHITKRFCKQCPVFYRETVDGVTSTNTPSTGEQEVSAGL
Summary of the method: (§1)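 Tango bla U2OS cells (human CCR2b or CCR5) were trypsinized and seeded at 10 000 cells/well in FreeStyle medium. Agonist mode: CCL2 or CCL3 for 16 h, 37 °C, 5% CO2. Antagonist mode: 30 min room-temperature preincubation with increasing compound (≤0.5% DMSO final), then 16 h with EC80 CCL2 (5 nM, CCR2) or CCL3 (14 nM, CCR5). LiveBLAzer-FRET B/G substrate 2 h; excitation 400 nm, 460/535 nm emission ratio.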

[2] = biological target: T1, hCCR2; experiment: [3H]-CCR2-RA-[R] displacement binding assay on U2OS-CCR2b membranes; details: displacement of ∼6 nM [3H]-CCR2-RA-[R] from U2OS cells stably expressing CCR2, 25 °C
Summary of the method: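 U2OS-CCR2b membranes (15–20 μg protein) were incubated with ~6 nM [3H]-CCR2-RA-[R] and at least 6 competitor concentrations. Buffer: 50 mM Tris-HCl, 5 mM MgCl2, 0.1% CHAPS, pH 7.4. Incubation 2 h at 25 °C. Rapid GF/B filtration, ten washes with ice-cold buffer (0.05% CHAPS), scintillation counting. Mean ± SEM of ≥3 experiments in duplicate.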

[3] = test system: CCR2; details: read-out: IC50 in CCR2 calcium flux assay; previously reported activity; cited from earlier work
[4] = biological target: hCCR5 (Homo sapiens, UniProt P51681); experiment: Tango β-arrestin recruitment assay in U2OS-CCR5 cells; type: cell-based; details: inhibition of CCL3-induced β-arrestin recruitment in U2OS-CCR5
Summary of the method: as §1

Chain of hCCR5 (P51681 whole entry): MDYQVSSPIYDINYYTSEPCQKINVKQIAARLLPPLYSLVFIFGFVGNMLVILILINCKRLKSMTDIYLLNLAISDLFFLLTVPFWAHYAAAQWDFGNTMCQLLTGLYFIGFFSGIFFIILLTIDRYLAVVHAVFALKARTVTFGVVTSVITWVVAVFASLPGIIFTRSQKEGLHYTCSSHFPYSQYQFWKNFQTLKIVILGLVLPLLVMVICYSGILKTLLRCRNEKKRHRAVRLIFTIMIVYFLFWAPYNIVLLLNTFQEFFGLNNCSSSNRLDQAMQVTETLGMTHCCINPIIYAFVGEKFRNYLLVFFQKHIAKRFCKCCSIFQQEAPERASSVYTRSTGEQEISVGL

Compound: Nc1nc2[nH]c(C3CC3)c(Cc3cccc(Cl)c3)c(=O)n2n1 [Compound 8, 2-Amino-6-(3-chlorobenzyl)-5-cyclopropyl[1,2,4]triazolo[1,5-a]pyrimidin-7(4H)-one]
- Hill slope (nH) [1]: −2.7
- pKi ± SEM [2]: 8.90 ± 0.04
- IC50 [3]: 0.016 µM and ~0.02 µM
- Hill slope (nH) [4]: −2.2 ± 0.3
